In the library only some 1.5% were active in any assay of this set; here they are far more common.
FLuc inhib CS: firefly luciferase enzyme inhibitors, primary screen, artefact control for luciferase-based inhibitor screens, biochemical, luminescence, ATPLite; Luciferin 4-monooxygenase (Photinus pyralis), P08659; 10 min; inhibition, % at 10 µM; 200,000 compounds, 1.5% hits; AID 1006, 2008;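 active = inhibition above about 50% when tested at 10 µM, limit read from the data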
Target sequence (P08659 whole entry, looked up): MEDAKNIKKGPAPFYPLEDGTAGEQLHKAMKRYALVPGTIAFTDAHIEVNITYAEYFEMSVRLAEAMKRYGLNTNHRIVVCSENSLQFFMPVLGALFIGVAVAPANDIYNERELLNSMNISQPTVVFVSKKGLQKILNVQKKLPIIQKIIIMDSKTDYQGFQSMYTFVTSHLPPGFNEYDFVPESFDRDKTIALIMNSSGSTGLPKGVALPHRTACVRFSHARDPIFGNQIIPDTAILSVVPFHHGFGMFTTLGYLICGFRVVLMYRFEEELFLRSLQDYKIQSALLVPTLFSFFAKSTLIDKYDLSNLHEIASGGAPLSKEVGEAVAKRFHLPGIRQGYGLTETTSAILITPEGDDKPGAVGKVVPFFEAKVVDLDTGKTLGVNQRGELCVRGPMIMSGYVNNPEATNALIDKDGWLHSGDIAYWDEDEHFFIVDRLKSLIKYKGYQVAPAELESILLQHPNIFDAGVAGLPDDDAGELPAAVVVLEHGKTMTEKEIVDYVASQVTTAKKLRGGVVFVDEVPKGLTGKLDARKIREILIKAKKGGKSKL
TRAIL sens C8: viability loss with TRAIL in NB7+C8 cells, primary screen, TRAIL sensitizer project, cell-based, ATPlite luminescence. inhibition (viability loss, TRAIL sensitization), % at 10 µM. 360,000 compounds, 1% hits. AID 624354, 2012;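 active = compounds causing at least 50% loss of cell viability in the single-dose screen, relative to plate controls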
PPC-1+TRAIL kill: compounds killing PPC-1 cancer cells with TRAIL present, primary screen, TRAIL potentiator project, ATPLite luminescence, uHTS | PPC-1 cells + TRAIL, ATPLite viability luminescence | cell killing (% activity), % at 4 µM or 5 µM | 220,000 compounds, 0.41% hits | AID 1443, 2008;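 active = cell killing above 50% in the first pass at 4 µM, then a duplicate retest at 5 µM averaging 50% or more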;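 also: plate controls were cells with TRAIL plus DMSO for no effect and medium-only wells lacking cells for full effect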
FLuc act counter: FLuc activators, initial screening, artefact control for FLuc-dependent activation tests, biochemical, ATPlite luminescence. Luciferin 4-monooxygenase (Photinus pyralis), P08659. ATPlite luciferase biochemical, 10 min; 0 = ATP-free wells, 1 = DMSO control. activation factor at 10 µM. 200,000 tested, under 10 active;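 active = luciferase activation factor, scaled between plate controls, of at least 2 with compound at 10 µM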
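System: cell-free luciferase reagent; medium: PBS as buffer for the ATP substrate; doses: test compounds dosed from 2 mM stocks in 100% DMSO; incubation: 10 min, room temperature; measured by: luminescence from luciferase reaction; read-out: luciferase activation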
* marks the source's active call; other numbers are inactive results; nt = no result shown.

SMILES	FLuc inhib CS	TRAIL sens C8	PPC-1+TRAIL kill	FLuc act counter
Cc1ccc(NC(=O)c2cc(C)on2)cc1	45	24	17	0.5
O=C(O)c1cccc(N/N=C/c2sc(N3CCOCC3)nc2-c2ccccc2)c1	60*	20	5	0.4
Cc1cccc(-c2noc(-c3csc([C@@H]4C[C@H](O)[C@@H](CO)O4)n3)n2)c1	nt	51*	nt	nt
CCCCC1C(=O)N(c2ccccc2)N(c2ccc(O)cc2)C1=O (centres undefined)	nt	57*	nt	nt
CCn1nc(C)c(/C=N/NC(=O)c2c[nH]c3ccccc23)c1C	59*	17	14	0.4
COc1ccc(/C(C)=N/Nc2ccc(C(=O)O)cc2)c(OC)c1	-2	3	23	1
O=C(Nc1cccc(-n2cnnn2)c1)c1ccc(C(F)(F)F)cc1	nt	49*	nt	nt
CCOC(=O)c1ccc2nc(NC(=O)c3cccs3)sc2c1	43	30	35	0.6
CC(C)N1C(=O)/C(=C/c2nc3ccccc3c(=O)n2-c2ccccc2)c2ccccc21	-2	2	-1	1
Cc1ccc(S(=O)(=O)NC2=NCN(Cc3cccnc3)CN2)cc1	-2	6	-11	1
Cc1ccc(/C=C/C(=O)Nc2ccc(N(C)C)cc2)o1	67*	18	20	0.3
O=C(NCc1cc(C(F)(F)F)ccc1Cl)c1cccc2c1C(=O)c1ccc(N3CCC(N4CCCCC4)CC3)cc1S2(=O)=O	nt	96*	nt	nt
Fc1ccc(-c2ccc(Nc3cccc(F)c3)nn2)cc1	9	9	15	0.9
N#Cc1cc(C(=O)c2cc(Cl)ccc2O)cn(-c2ccccc2)c1=O	-3	4	11	1
COc1ccc(S(=O)(=O)N(C)C[C@H]2Oc3ccc(NC(=O)Nc4c(C)noc4C)cc3C(=O)N([C@H](C)CO)C[C@@H]2C)cc1	nt	3	nt	nt
O=C1C(=C2CCc3ccccc32)Cc2ccccc21	nt	51*	nt	nt
O=C1c2cccc3cccc(c23)C(=O)N1OS(=O)(=O)c1ccccc1	59*	12	7	0.4
CC(C)Cc1ccc(C(C)/C=C2/CCC(CN3CCCCC3)C2=O)cc1 (centres undefined)	nt	11	nt	nt
COc1cccc(/C=N/Nc2ccc(C(=O)O)cc2)c1O	83*	56*	18	0.2
CC(/C=N/NC(=O)c1ccc(Br)cc1)=C\c1ccccc1	20	16	20	0.8
Oc1ccc(/C=N/NC(=S)N/N=C/c2ccc(O)cc2)cc1	96*	5	23	0
CCc1ccc(NC(=O)CSCCN2C(=O)c3ccccc3C2=O)cc1	-7	-2	12	1.1
COc1ccc(Cc2c(C)nc(N)nc2Cl)cc1	-3	-5	7	1
COc1cc(/C=N/NC(=O)c2cc(-c3cccc(OC(C)C)c3)nc3ccccc23)ccc1O	nt	53*	nt	nt
Nc1cccc(-c2nc3ccccc3[nH]2)c1	39	18	23	0.6
SMILES	FLuc inhib CS	TRAIL sens C8	PPC-1+TRAIL kill	FLuc act counter
COC(=O)CN1C(=O)[C@H]2[C@@H](C3CC3)N3C(=O)CN(Cc4ccccn4)C(=O)[C@@]3(Cc3ccccc3)[C@H]2C1=O	nt	3	nt	nt
c1ccc2c(NCCc3c[nH]c4ccccc34)c3ccccc3nc2c1	nt	75*	nt	nt
CCOC(=O)c1sc2nc(C)nc(NCc3ccccc3)c2c1C	nt	2	nt	nt
COn1c(SCc2ccccc2)nc2ccccc2c1=O	0	69*	14	1
O=C(O)c1ccccc1-c1ccccc1C(=O)Nc1ccc2c(c1)CCC2	nt	10	nt	nt
O=C(Nc1sc2c(c1C(=O)O)CCCCC2)c1cccs1	84*	22	49	0.2
O=C(N/N=C/c1ccccc1)c1ccc2c(c1)OCO2	nt	56*	nt	nt
C/C(=N\NC(=O)c1ccc2ccccc2c1)c1cccs1	nt	55*	nt	nt
N#C/C(=C(/O)c1ccc(-c2cccc([N+](=O)[O-])c2)o1)c1nc2ccccc2s1	66*	31	25	0.3
CC(=O)Nc1ccc(NC(=O)CSc2nnc(-c3cccs3)n2C)cc1	nt	-6	nt	nt
O=C(/C=C/Nc1ccc(F)cc1)c1ccc(Br)cc1	39	25	13	0.6
Cc1ccc(NS(=O)(=O)c2cccc(C(=O)N3CCCCC3)c2)cc1	nt	4	nt	nt
O=c1[nH]cnc2c1ncn2-c1ccc(Cl)cc1	nt	5	nt	nt
C=CCn1c(O)c(C=Nc2ccccc2)sc1=S	-2	-1	-4	1
COC1=C(N)C(=O)c2nc(C)ccc2C1=O	nt	91*	nt	nt
N/C(CCS(=O)(=O)c1ccc(Cl)cc1)=N\OC(=O)c1ccc(Cl)cc1	nt	74*	2	nt
CCN(CC)CC(C)(C)C(=O)/C=C/c1ccc(/C=C/C(=O)C(C)(C)CN(CC)CC)cc1	nt	92*	nt	nt
CC(C)(C)OC(=O)NCc1ccc(NC(=O)c2nc[nH]c2C(=O)Nc2cc(Br)ccc2F)cc1	nt	12	nt	nt
CC1=Nc2cc(C(=O)NCCCN3CCN(C)CC3)ccc2Sc2ccc(C)cc21	nt	-3	nt	nt
Cc1[nH]c2ccccc2c1C(=O)CSC(=S)N1CCCCC1	55*	35	40	0.5
c1cncc(CSc2ccc(-c3ccc4c(c3)OCO4)nn2)c1	53*	11	2	0.5
CC(C)(C)OC(=O)NCCCC[C@H](NC(=O)c1[nH]cnc1C(=O)N[C@@H](Cc1ccccc1)C(=O)OC(C)(C)C)C(=O)OC(C)(C)C	nt	58*	18	nt
O=C(NC1=NCCS1)c1sc2ccccc2c1Cl	56*	35	35	0.4
CN1CCN(S(=O)(=O)c2ccc(NC(=O)c3ccc(Br)o3)cc2)CC1	-3	33	4	1
CN(Cc1ccccc1)C(=O)COC(=O)c1c[nH]c2ccccc12	nt	-8	nt	nt
SMILES	FLuc inhib CS	TRAIL sens C8	PPC-1+TRAIL kill	FLuc act counter
O=C(Nc1ccc2c(c1)CCC2)c1ccccc1F	62*	57*	6	0.4
CN(C)CC(CCC(CN(C)C)C(=O)c1ccccc1)C(=O)c1ccccc1 (centres undefined)	nt	16	52*	nt
Cc1ccc(-c2cc(C(=O)N/N=C/c3ccc([N+](=O)[O-])o3)c3ccccc3n2)o1	nt	68*	nt	nt
Cc1ccc(/C=C2\CCC(C3CCCC3)C2=O)cc1 (centres undefined)	57*	6	33	0.4
CS(=O)(=O)c1ccc(Sc2nc3ccccc3[nH]2)c([N+](=O)[O-])c1	-1	4	6	1
COc1cc(/C=C2/C(=O)c3cccc([N+](=O)[O-])c3C2=O)c(Br)cc1O	64*	19	10	0.4
Nc1nn(-c2ccccc2)c(N)c1N=Nc1cccc(F)c1	nt	11	11	nt
COc1ccc(C(=O)Nc2cnc(NC(=O)c3cccs3)cc2C)cc1	nt	7	nt	nt
C/C(=N/NS(=O)(=O)c1ccc(C(C)(C)C)cc1)c1ccc2c(c1)OCO2	nt	-5	nt	nt
O=C(COC(=O)c1ccccc1C(=O)c1ccc(Cl)c([N+](=O)[O-])c1)NC1CCCCCC1	3	94*	16	1
CC(C)Oc1cccc(C(=O)NC2=NCCS2)c1	24	-12	16	0.8
O=C1/C(=C/Nc2ccc3c(c2)OCO3)CCc2ccccc21	94*	86*	27	0.1
O=C(Nc1ccc(Cc2ccncc2)cc1)c1ccc(Cl)c([N+](=O)[O-])c1	76*	16	4	0.2
